Drawing on ChEMBL document CHEMBL4373640, “Synthesis and antitumor activity of aza-brazilan derivatives containing imidazolium salt pharmacophores” (Medchemcomm, 2019), this text covers IC50, Activity and viability for one compound.

Experiment [1] is described as follows: Cytotoxicity against human SMMC-7221 cells assessed as reduction in cell viability after 48 hrs by MTS assay. It counts as functional, cell-based. Particulars: SMMC-7221, 48 h. A digest of the protocol: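 Cells (5 × 10^3 per well) were plated 12 h before treatment, then exposed continuously to compound for 48 h. MTS was added, with 1–4 h incubation at 37 °C and OD read at 490 nm. IC50 is the concentration cutting OD by 50% versus untreated cells, taken from dose–response curves. Values are the mean of three independent determinations.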
For orientation: Formazan colour is commonly taken as a measure of viable cells.

Experiment [2] is described as follows: Cell cycle arrest in human SMMC-7221 cells assessed as accumulation at S phase at 1 uM after 24 hrs by propidium iodide/RNase A staining based FACSCalibur flow cytometry analysis (reference value: 14.733 +/- 1.29 %). The format is functional. (In flow cytometry, cells or beads pass a laser one at a time.)
Experiment [3] is described as follows: Cell cycle arrest in human SMMC-7221 cells assessed as accumulation at G2/M phase at 1 uM after 24 hrs by propidium iodide/RNase A staining based FACSCalibur flow cytometry analysis (reference value: 8.21 +/- 0.38 %). The format is functional.
Experiment [4] in a line: Cell cycle arrest in human SMMC-7221 cells assessed as accumulation at G0/G1 phase at 4 uM after 24 hrs by propidium iodide/RNase A staining based FACSCalibur flow cytometry analysis (reference value: 72.17 +/- 1.0 %). It counts as functional.
Experiment [5] is described as follows: Induction of apoptosis in human SMMC-7221 cells assessed as early apoptotic cells at 0.5 uM after 48 hrs by AnnexinV-FITC/propidium iodide staining based FACSCalibur flow cytometry analysis (reference value: 0.106 %). It counts as functional.
Experiment [6] can be described thus: Induction of apoptosis in human SMMC-7221 cells assessed as late apoptotic cells at 0.5 uM after 48 hrs by AnnexinV-FITC/propidium iodide staining based FACSCalibur flow cytometry analysis (reference value: 7.7 %). It counts as functional.
A short description of experiment [7]: Induction of apoptosis in human SMMC-7221 cells assessed as necrotic cells at 1 uM after 48 hrs by AnnexinV-FITC/propidium iodide staining based FACSCalibur flow cytometry analysis (reference value: 2.34 %). The format is functional.
The nature of experiment [8]: Induction of apoptosis in human SMMC-7221 cells assessed as viable cells at 4 uM after 48 hrs by AnnexinV-FITC/propidium iodide staining based FACSCalibur flow cytometry analysis (reference value: 89.8 %). Particulars: SMMC-7221, 48 h, read-out: Activity. It counts as functional.
Experiment [9] can be described thus: Induction of apoptosis in human SMMC-7221 cells assessed as viable cells at 8 uM after 48 hrs by AnnexinV-FITC/propidium iodide staining based FACSCalibur flow cytometry analysis (reference value: 89.8 %). The format is functional. As to conditions: SMMC-7221, 48 h, read-out: Activity.

For orientation: IC50 means the concentration that gives 50% inhibition. `COc1cccc2c1N(CCCn1c[n+](Cc3ccc(C)cc3)c3cc(C)c(C)cc31)C[C@@H]1Cc3ccc(Br)cc3[C@H]21.[Br-]`: the concentration for half-maximal inhibition (IC50) in experiment [1] came out at 520 nM. Also, the Activity was determined as 10.18% in experiment [2]; 7.64% in experiment [3]; 62.54% in [4]; 0.314% in experiment [5]; 8.66% in experiment [6]; 5.66% in experiment [7]. Moreover, in experiment [8], the viability at 4 µM amounted to 15.2%. In addition, the viability at 8 µM in [9] was determined as 5.16%.
